# Screens as filed in PubChem BioAssay.
# NR1D1 modulator: modulates human Rev-erb alpha binding to DNA. Rev-erbα–FITC-DNA binding, fluorescence polarization, 90 min. P20393. 370,000 tested, 0.79% active. activity, % at 10 µM;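 active = activity above about 14%, limit read from the data; passing the limit was not always enough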;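 also: 0% = DMSO wells with 35 nM protein and 100% = DMSO wells with 750 nM protein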
# HGIII-sPLA2 inh: Inhibits HGIII-sPLA2 liposome hydrolysis, primary screen; Q9NZ20; AID 743126; 370,000 tested, 0.56% active; QFRET BODIPY PC-A2 liposome hydrolysis, fluorescence; inhibition, % at 12.2 µM;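 active = inhibition above mean plus 3 SD of compounds lying within the high and low control bounds, cut at about 19% in these data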;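 also: 0% = median of test compound wells and 100% = no enzyme DMSO wells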
# MsrA inh: inhibits bovine methionine sulfoxide reductase A. inhibition, % at 15.5 µM. 360,000 tested, 0.75% active. purified bovine MsrA, absorbance read-out; in the data active = inhibition above about 4.5%;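 also: 0% = vehicle wells with enzyme and 100% = reference inhibitor wells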
# MsrA act: activators of bovine methionine sulfoxide reductase A. activation, % at 10.6 µM. purified bovine MsrA, absorbance read-out. 360,000 tested, 0.3% active; in the data active = activation above about 7.5%;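 also: 0% = vehicle and 100% = reference activator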
# ARFGAP1 inhibitor: rat ARFGAP1 inhibition. AID 651572. Arfgap1-stimulated ARF1 GTP hydrolysis, GDP FP detection. 360,000 tested, 0.26% active. inhibition, % at 16.5 µM;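 active = inhibition above a per-plate limit, mean inhibition of low control wells plus 3 SD, cut at about 25% in these data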;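 also: 0% = DMSO wells with enzyme and 100% = wells lacking Arfgap1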
# Target sequence (Q62848 1-136 limits assumed): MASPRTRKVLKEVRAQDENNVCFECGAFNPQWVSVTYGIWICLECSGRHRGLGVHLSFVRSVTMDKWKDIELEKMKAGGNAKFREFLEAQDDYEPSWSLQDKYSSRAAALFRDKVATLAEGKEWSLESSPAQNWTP
#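 Assay system: Rat Arfgap1 GAP domain (His6, aa 1-136), purified enzyme | Buffer or medium: HEPES 25 mM pH 7.5, NaCl 150 mM, MgCl2, DTT | Schedule: GTP hydrolysis reaction 2 h at 25 °C | Signal: FP of antibody-bound GDP Alexa 633 tracer, ex 620/em 688 nm | Measure: Percent inhibition of Arfgap1-stimulated GTP hydrolysis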
# ASAP1 GAP inh: ASAP1 ArfGAP inhibition; 360,000 tested, 0.19% active; inhibition, % at 16.5 µM; ASAP1-stimulated ARF1 GTP hydrolysis, GDP FP detection; Q9ULH1; in the data active = inhibition above about 25%;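 also: 0% = vehicle with enzyme and substrate and 100% = no enzyme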
# Target sequence (Q9ULH1 325-724 limits assumed): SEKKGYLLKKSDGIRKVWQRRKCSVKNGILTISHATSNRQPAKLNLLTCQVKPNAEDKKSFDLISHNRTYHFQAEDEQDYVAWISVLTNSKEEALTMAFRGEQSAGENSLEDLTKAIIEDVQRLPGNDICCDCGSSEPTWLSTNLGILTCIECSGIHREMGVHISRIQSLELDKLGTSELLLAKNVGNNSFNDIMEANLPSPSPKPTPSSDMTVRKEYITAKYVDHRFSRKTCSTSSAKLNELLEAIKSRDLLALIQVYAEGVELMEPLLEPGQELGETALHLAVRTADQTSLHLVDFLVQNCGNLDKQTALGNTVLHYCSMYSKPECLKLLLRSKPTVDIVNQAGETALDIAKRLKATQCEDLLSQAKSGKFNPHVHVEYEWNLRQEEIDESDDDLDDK
# MsrA activ conf: confirmation of bovine methionine sulfoxide reductase A activators | shares compounds with MsrA act | purified bovine MsrA, absorbance read-out | activation, % at 10.6 µM | 1,000 tested, 12% active; in the data active = activation above about 4%;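 also: enzyme coupled to thioredoxin and thioredoxin reductase with NADPH; 0% = vehicle wells and 100% = reference activator wells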
# * = called active by the depositor; . = no result given. Only some compounds are listed: those with a hit (about 2.7% of all), similar ones and a draw of the others.
SMILES,NR1D1 modulator,HGIII-sPLA2 inh,MsrA inh,MsrA act,ARFGAP1 inhibitor,ASAP1 GAP inh,others
O=C(/C=C/c1ccco1)Nc1ccc2c(c1)OCCO2,-5,3,4.6*,-5,6,8,
CCOC(=O)C1=C(CSc2nc3c(cc2C#N)CN(C)CC3)OC(N)=C(C#N)C1c1ccc(Cl)cc1 (centres undefined),-2,-24,0,9.6*,0,0,MsrA activ conf=-2
Cc1ccc(-c2nnc(SCC(=O)Nc3ccc4c(c3)OCCO4)n2-c2ccc(Cl)cc2)cc1,-1,2,.,.,.,.,
CSc1cccc(N2C(=O)C3CCCN3C2=S)c1 (centres undefined),-6,-49,-1,8.1*,-2,2,MsrA activ conf=1
CCOC(=O)/C=C(\C)Sc1cc(O)c2ccccc2c1O,1,5,41*,3,21,29*,
O=P(c1ccccc1)(c1ccccc1)C(O)c1cccs1 (centres undefined),0,-2,0,-1,2,11,
COC(=O)c1cccc(-n2sc3ccccc3c2=O)c1,-4,13,1,11*,-7,4,
O=C(Cc1ccccc1)N/N=C/c1ccc([N+](=O)[O-])s1,0,-6,2,7.9*,17,0,MsrA activ conf=1
Cc1cccc(NC(=O)c2ccccc2NC(=O)c2ccccc2)n1,8,-12,1,18*,-20,-2,MsrA activ conf=1
O=C(NCCc1ccccc1)c1c(F)cccc1F,0,2,0,11*,-3,-1,MsrA activ conf=0
CCOC(=O)c1cc2c(=O)n3ccccc3nc2n(CCOC)c1=NC(=O)C(C)(C)C,5,1,0,8.2*,7,-7,MsrA activ conf=0
CC(C)(C)NC(=O)c1nn2c(C(F)(F)F)cc(-c3ccccc3)nc2c1Br,-3,4,0,-2,2,-6,
CCOC(=O)[C@]12CCCCC/C=C\1N(Cc1ccc(OC)cc1)C(=O)[C@H]2CC(=O)NCc1ccc(OC)c(OC)c1,0,-7,.,.,.,.,
Cc1ccc(-c2nc3ccccc3n3nnnc23)cc1,4,-2,-1,-11,2,-6,
O=[N+]([O-])c1ccc(N2CCOCC2)c([N+](=O)[O-])c1,-7,5,2,-2,5,0,
COc1ccc(/C=N/N=C2/NC(=O)C(CC(=O)O)S2)cc1OS(=O)(=O)c1ccccc1 (centres undefined),-2,-2,4,-5,-1,-11,
COc1ccc(O)c(/C=N/NC(=O)CCC(=O)Nc2ccc(F)cc2)c1,2,-11,1,7.9*,-2,12,MsrA activ conf=-3
O=c1cc(CSc2ccccc2)[nH]c(=S)[nH]1,-6,1,1,11*,-8,-7,MsrA activ conf=4
O=c1oc2ccc(C#CC3(O)CCCCC3)cc2cc1-n1cc(C2(O)CCCCC2)nn1,7,0,-1,8.6*,2,-2,MsrA activ conf=-1
O=C(Nc1ccc(Cl)c(Cl)c1)C1CCCN(c2nnc(-n3cccc3)s2)C1 (centres undefined),0,-12,.,.,.,.,
Brc1ccccc1Cn1nnc(-c2ccc(N3CCOCC3)cc2)n1,-1,-7,.,.,.,.,
COC(=O)CNC(=O)COC(=O)/C=C/c1ccc2ccccc2n1,6,1,2,8.7*,1,-2,MsrA activ conf=-3
O=C(NCc1cccs1)C1CCC(CNS(=O)(=O)c2cccc3cccnc23)CC1 (centres undefined),2,6,.,.,.,.,
COc1ccc(/C=N/Nc2nnc(C)n2N)cc1OC(C)=O,2,1,1,12*,13,1,MsrA activ conf=-2
Cc1cc(NS(C)(=O)=O)c(=O)n(Cc2cccc(F)c2)c1,2,23*,0,0,0,-7,
SMILES,NR1D1 modulator,HGIII-sPLA2 inh,MsrA inh,MsrA act,ARFGAP1 inhibitor,ASAP1 GAP inh,others
COC(=O)C1=C(C)N(Cc2ccc(C(F)(F)F)cc2)C(=NCc2ccccc2C(F)(F)F)NC1c1ccccc1 (centres undefined),4,-7,-1,.,5,2,
CCOC(=O)c1cc2ccc(OC)cc2oc1=O,3,10,4.6*,-6,-2,9,
O=C(OCCN1CCCC1)C1(c2ccccc2)CCCC1,-4,1,0,9.6*,0,0,MsrA activ conf=-2
Cc1ccc(-c2cc(C(=O)N(C)Cc3cnn(C)c3C)c3cc(Br)ccc3n2)cc1,11,1,2,-9,11,0,
O=S1(=O)CCOC[C@H](c2ccccc2)N1Cc1cccc(F)c1,8,-1,0,11*,1,7,MsrA activ conf=-1
O=C(Cc1noc2ccccc12)NNC(=S)Nc1ccccc1,9,18,1,-3,1,-5,
Cc1sc(=NC(=O)c2ccco2)n(C)c1-c1ccccc1,6,-3,4,-7,-2,0,
Cc1cccc(Nc2ncnc(N)n2)c1,-3,2,2,13*,9,-5,MsrA activ conf=-1
CS(=O)(=O)c1ccc(N)c(SSc2cc(S(C)(=O)=O)ccc2N)c1,3,0,1,14*,3,11,MsrA activ conf=9.8*
COc1ccc2ccccc2c1/C=N/Nc1ccc(Cl)c(C(=O)O)c1,-2,-15,1,-4,-3,-4,
COC(=O)c1ccc(C(C(=O)NC2CCCCC2)N(C(=O)Cc2cccs2)C2CC2)cc1 (centres undefined),5,9,0,7.9*,3,-1,MsrA activ conf=-1
Cc1cnc(C(=O)OCC(=O)Nc2cccc3ccccc23)cn1,-3,2,-2,13*,4,2,MsrA activ conf=-1
Cc1[nH]c2ccccc2c1CC(=O)O,5,2,1,13*,-6,7,MsrA activ conf=-2
CC1(C(=O)Nc2ccccc2)CCN1C(=O)Cc1ccc(-c2ccccc2)cc1 (centres undefined),-5,2,0,14*,0,-10,MsrA activ conf=5.2*
COc1ccc(/C=N/Nc2nnc(C)n2N)cc1OC,-4,2,1,9.0*,4,14,MsrA activ conf=-1
CCN[C@@H]1C[C@H](N)[C@@H](O[C@H]2OC(CN)=CC[C@H]2N)[C@H](O)[C@H]1OC1OC[C@](C)(O)[C@H](NC)[C@H]1O (some centres undefined),8,.,.,.,.,.,
Cc1cc(C)cc(NC(=S)N2CCCC2)c1,0,8,1,12*,0,-2,MsrA activ conf=-3
c1ccc(-c2nn3c(-c4ccccc4)nnc3s2)cc1,15,3,1,-1,6,-4,
O=c1cc(N2CCC3(CC2)OCCO3)[nH]c(=O)n1C1CCCCC1,1,-6,-1,9.6*,-2,1,MsrA activ conf=-2
COc1cccc(-n2cn[nH]c2=S)c1,4,-1,1,7.8*,0,-6,MsrA activ conf=0
O=C(Nc1nnc(-c2ccc(F)cc2)s1)c1ccco1,0,0,2,-4,-9,3,
CCCC(=O)NC(c1cccc([N+](=O)[O-])c1)c1ccc2cccnc2c1O (centres undefined),-13,22*,-1,0,10,-5,
COc1cccc(NC(=O)/C=C/c2ccco2)c1,1,-2,4.6*,-3,5,-3,
Cc1nn(CCCC(=O)Nc2sc3c(c2C#N)CCC3)c(C)c1[N+](=O)[O-],-3,3,25*,-1,2,1,
